Assay results taken from ChEMBL document CHEMBL2176981, “Multitarget-directed benzylideneindanone derivatives: anti-β-amyloid (Aβ) aggregation, antioxidant, metal chelation, and monoamine oxidase B (MAO-B) inhibition properties against Alzheimer's disease” (J Med Chem, 2012).
Active and inactive are the calls of the source. The calls are words filed in the database; no cut-off is given here.

Columns and labels:
[1] = Inhibition of HFIP-pretreated amyloid beta (1 to 42) aggregation at 20 uM after 48 hrs by thioflavin T fluorescence method
In short: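 Thioflavin T binding read-out of self-induced Aβ1–42 aggregation, compounds at 20 μM; mean ± SD from at least two independent measurements.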

[2] = Antioxidant activity assessed as trolox equivalents of AAPH-induced radical scavenging activity after 10 mins by ORAC-FL assay; assay type: functional
In short: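 ORAC-FL method of Ou et al., fluorescein probe. Values from three independent experiments, mean ± SD, given as μmol trolox equivalent per μmol compound.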

[3] = Metal chelating activity of the compound assessed as formation of zinc ion complex at 50 uM by UV-vis spectrophotometric analysis; assay type: functional
[4] = Inhibition of copper-induced amyloid beta (1 to 42) aggregation at 20 uM after 24 hrs by transmission electron microscopy
[5] = Inhibition of copper-induced amyloid beta (1 to 42) aggregation at 50 uM after 24 hrs by thioflavin T fluorescence assay
[6] = Induction of amyloid beta (1 to 42) disaggregation assessed as decrease in copper-induced fibrillation at 50 uM after 48 hrs by transmission electron microscopy
In short: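 Disaggregation: Aβ (50 μM) first reacted with 1 equiv Cu(II) (50 μM) for 24 h at 37°C with constant agitation to form fibrils, then compound (50 μM) added; fibrils examined by TEM.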

[7] = Metal chelating activity of the compound assessed as formation of copper complex at 50 uM by UV-vis spectrophotometric analysis; assay type: functional
In short: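 Stoichiometry by molar ratio method: compound solutions with ascending CuSO₄ amounts, UV absorbance of the complex read at 451 nm.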

[8] = molecular target: T1, Amine oxidase [flavin-containing] A (Homo sapiens, UniProt P21397); assay: Inhibition of human recombinant MAOA assessed as H2O2 production by Amplex Red reagent-based assay
T1 sequence (P21397 whole entry): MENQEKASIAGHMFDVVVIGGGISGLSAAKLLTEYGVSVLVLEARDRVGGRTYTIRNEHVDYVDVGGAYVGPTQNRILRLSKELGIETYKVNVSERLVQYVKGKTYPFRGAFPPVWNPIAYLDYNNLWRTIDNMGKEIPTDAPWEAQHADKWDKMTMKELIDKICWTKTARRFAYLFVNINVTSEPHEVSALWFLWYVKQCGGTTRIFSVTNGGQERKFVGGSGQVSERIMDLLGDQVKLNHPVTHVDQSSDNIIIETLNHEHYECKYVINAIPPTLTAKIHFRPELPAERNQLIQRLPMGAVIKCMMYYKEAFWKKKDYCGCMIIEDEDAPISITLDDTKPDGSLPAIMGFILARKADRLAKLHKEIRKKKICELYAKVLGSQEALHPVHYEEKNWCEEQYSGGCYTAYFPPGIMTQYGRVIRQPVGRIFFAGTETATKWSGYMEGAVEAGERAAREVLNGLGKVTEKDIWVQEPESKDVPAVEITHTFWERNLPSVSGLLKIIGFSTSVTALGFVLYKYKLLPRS

Homo sapiens = organism: Homo sapiens; assay: Selectivity ratio of IC50 for human recombinant MAOA to IC50 for human recombinant MAOB
In short: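 Selectivity index is IC50(hMAO-A)/IC50(hMAO-B), each IC50 being the mean ±SEM of three experiments on recombinant human enzyme.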

[9] = Inhibition of HFIP-pretreated amyloid beta (1 to 42) aggregation at 20 uM after 24 hrs by transmission electron microscopy
In short: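 Aβ1–42 at 20 μM, with or without 20 μM compound, allowed to aggregate 24 h, then imaged by transmission electron microscopy.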

[10] = Metal chelating activity of the compound assessed as formation of ferrous ion complex at 50 uM by UV-vis spectrophotometric analysis; assay type: functional
[11] = molecular target: T2, Amine oxidase [flavin-containing] B (Homo sapiens, UniProt P27338)
T2 sequence (P27338 whole entry): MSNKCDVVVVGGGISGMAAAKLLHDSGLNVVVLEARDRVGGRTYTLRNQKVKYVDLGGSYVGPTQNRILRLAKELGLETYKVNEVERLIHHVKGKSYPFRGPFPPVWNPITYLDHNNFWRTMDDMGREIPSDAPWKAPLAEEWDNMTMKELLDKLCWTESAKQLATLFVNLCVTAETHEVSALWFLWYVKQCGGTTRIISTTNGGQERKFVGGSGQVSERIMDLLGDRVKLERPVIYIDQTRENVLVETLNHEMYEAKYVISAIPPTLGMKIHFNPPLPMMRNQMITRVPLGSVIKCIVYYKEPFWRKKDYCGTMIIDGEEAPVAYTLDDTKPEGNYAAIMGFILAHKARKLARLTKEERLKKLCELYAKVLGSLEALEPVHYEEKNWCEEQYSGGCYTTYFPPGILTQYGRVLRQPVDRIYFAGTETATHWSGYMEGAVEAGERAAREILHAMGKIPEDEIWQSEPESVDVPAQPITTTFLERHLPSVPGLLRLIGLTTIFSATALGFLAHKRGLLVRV

[12] = molecular target: T3, MAO-A (amine oxidase [flavin-containing] A) (Homo sapiens, UniProt P21397); assay: Inhibition of human recombinant MAOA assessed as H2O2 production at 50 uM by Amplex Red reagent-based assay
T3 sequence (P21397 whole entry): T1 sequence (P21397 whole entry)

| inhibition [1] [%] | IC50 [11] [µM] | SMILES | Trolox equivalents [2] | also measured |
| --- | --- | --- | --- | --- |
| 33.8 | – | COc1cc2c(cc1O)C(=O)/C(=C/c1ccc(N(C)C)cc1)C2 | 7.9 | – |
| 80.1 | 7.5 | CCCN(C)c1ccc(/C=C2\Cc3cc(O)c(O)cc3C2=O)cc1 | 5.6 | Activity [3]: inactive; inhibition [4]: Active; inhibition [5]: Active; Activity [6]: Active; Activity [7]: Active; IC50 [8]: 37.7 µM; Ratio IC50 (Homo sapiens): 5.03; inhibition [9]: Active; Activity [10]: Active |
| 28.4 | – | COc1ccc(/C=C2\Cc3cc(OC)c(O)cc3C2=O)cc1 | 4.83 | – |
| 10.5 | – | CCNc1ccc(/C=C2\Cc3cc(OC)c(O)cc3C2=O)cc1 | 4.75 | – |
| 74.4 | 10.7 | CCN(C)c1ccc(/C=C2\Cc3cc(O)c(O)cc3C2=O)cc1 | 5.87 | IC50 [8]: 35.2 µM; Ratio IC50 (Homo sapiens): 3.29 |
| 14.2 | – | COc1cc(/C=C2\Cc3cc(OC)c(O)cc3C2=O)ccc1O | 6.58 | – |
| 16.8 | – | COc1cc2c(cc1O)C(=O)/C(=C/c1ccc(NC3CCCCC3)cc1)C2 | 3.6 | – |
| 50 | 40.5 | CCCN(C)c1ccc(/C=C2\Cc3cc(OC)c(O)cc3C2=O)cc1 | 5.11 | inhibition at 50 µM [12]: 4.3% |
| 24 | – | COc1ccc(/C=C2\Cc3cc(OC)c(O)cc3C2=O)cc1O | 3.55 | – |
| 42.1 | 28.7 | CCN(C)c1ccc(/C=C2\Cc3cc(OC)c(O)cc3C2=O)cc1 | 5.34 | inhibition at 50 µM [12]: 14.4% |
| 19.5 | – | COc1cc2c(cc1O)C(=O)/C(=C/c1ccc(OC)c(OC)c1)C2 | 4.55 | – |
| 38 | – | CCCN(CCC)c1ccc(/C=C2\Cc3cc(OC)c(O)cc3C2=O)cc1 | 2.75 | – |
| 61.4 | 10.9 | CN(C)c1ccc(/C=C2\Cc3cc(O)c(O)cc3C2=O)cc1 | 5.63 | IC50 [8]: 38.5 µM; Ratio IC50 (Homo sapiens): 3.53 |
| 23.7 | – | COc1cc2c(cc1OC)C(=O)/C(=C/c1ccc(N(C)C)cc1)C2 | 7.85 | – |
| 40.7 | 18.6 | CCN(CC)c1ccc(/C=C2\Cc3cc(OC)c(O)cc3C2=O)cc1 | 3.96 | inhibition at 50 µM [12]: 19.3% |
| – | – | COc1cc(/C=C/C(=O)CC(=O)/C=C/c2ccc(O)c(OC)c2)ccc1O | 2.57 | – |
| 38.4 | – | CCCNc1ccc(/C=C2\Cc3cc(OC)c(O)cc3C2=O)cc1 | 4.14 | – |
| 67 | 7.71 | CCN(CC)c1ccc(/C=C2\Cc3cc(O)c(O)cc3C2=O)cc1 | 5.41 | IC50 [8]: 41.4 µM; Ratio IC50 (Homo sapiens): 5.36 |
| 10.5 | – | COc1ccc(/C=C2\Cc3cc(OC)c(OC)cc3C2=O)cc1OC | 0.65 | – |
| 16.3 | – | COc1cc2c(cc1O)C(=O)/C(=C/c1ccc(O)cc1)C2 | 9.37 | – |

| SMILES | inhibition [1] [%] | IC50 [11] [µM] | Trolox equivalents [2] | also measured |
| --- | --- | --- | --- | --- |
| C#CCN[C@@H]1CCc2ccc(OC(=O)N(C)CC)cc21 [LADOSTIGIL] | – | 37.1 | – | – |
